Series [1] relates to CCRF-CEM. In words: In vitro cytotoxicity against CCRF-CEM cells. The series is classed as functional, cell-based. Particulars: Homo sapiens. The procedure, abridged:
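CCRF-CEM cells were grown in culture for 72 h with compound. The value is the concentration that inhibited growth to 50% of control growth.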

For series [2], the system named is Mus musculus. In words: In vivo antitumor activity against subaxillary implanted 6C3HED lymphosarcoma implanted in C3H mice at a dose of 300 mg/kg administered perorally twice daily for a period of 8 days. The format is functional. Conditions: 192 h, route oral. The procedure, abridged:
(§1)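 6C3HED lymphosarcoma was carried in C3H mice. Compound was dosed at the stated route and schedule for 8 days (daily, twice daily, or days 1, 3, 5, 7) and tumor growth inhibition was scored against controls. The table value is the lowest dose giving >80% inhibition, or the highest dose tested. Deaths per group were recorded.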

Series [3] relates to Mus musculus. In words: In vivo antitumor activity of compound against subaxillary implanted 6C3HED lymphosarcoma implanted in C3H mice at a dose of 300 mg/kg administered intraperitoneally daily for a period of 8 days. The series is classed as functional. Conditions: ip, 192 h, route intraperitoneal. The procedure, abridged: as §1
For series [4], the system named is Mus musculus. In words: In vivo antitumor activity of compound against subaxillary implanted 6C3HED lymphosarcoma implanted in C3H mice at a dose of 150 mg/kg administered intraperitoneally daily for a period of 8 days. The format is functional. Particulars: ip, 192 h, route intraperitoneal. The procedure, abridged: as §1
Series [5] deals with Mus musculus. Briefly: In vivo antitumor activity against subaxillary implanted 6C3HED lymphosarcoma implanted in C3H mice at a dose of 150 mg/kg administered perorally twice daily for a period of 8 days. The format is functional. Particulars: Mus musculus, 6C3HED, po, 192 h. The procedure, abridged:
as §1

For series [6], the system named is Mus musculus. In words: In vivo antitumor activity against subaxillary implanted 6C3HED lymphosarcoma implanted in C3H mice at a dose of 300 mg/kg administered perorally daily for a period of 8 days. Particulars: 192 h, route oral. The series is classed as functional. The procedure, abridged: as §1
For series [7], the system named is Mus musculus. Briefly: In vivo antitumor activity of compound against subaxillary implanted 6C3HED lymphosarcoma implanted in C3H mice at a dose of 75 mg/kg administered perorally twice daily for a period of 8 days. The format is functional. Particulars: 192 h, route oral. An outline of the steps: as §1
For series [8], the system named is Mus musculus. In words: (§2) Metabolic breakdown to the o-sulfate of p-chloroaniline (2-amino-5-chlorophenyl sulfate) by giving 100 mg/kg oral doses of the compound. The format is functional. An outline of the steps:
(§3)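 Groups of two to four mice received single 100 mg/kg oral doses of each compound. Urine was pooled over 0-24 h, and the 2-amino-5-chlorophenyl sulfate excreted in 24 h per mouse was quantified as the marker of p-chloroaniline release.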

The nature of series [9]: as §2. The format is ADME, organism-based. Details: dose 100 mg/kg, route oral. Conditions: in vivo. An outline of the steps:
as §3

For series [10], the system named is Mus musculus. Briefly: In vivo antitumor activity of compound against subaxillary implanted 6C3HED lymphosarcoma implanted in C3H mice at a dose of 50 mg/kg administered perorally twice daily for a period of 8 days. The format is functional. Particulars: 192 h, route oral. The procedure, abridged:
as §1

For series [11], the system named is Mus musculus. Briefly: In vivo antitumor activity of compound against subaxillary implanted 6C3HED lymphosarcoma implanted in C3H mice at a dose of 19 mg/kg administered perorally on days 1, 3, 5, 7. The format is functional. Conditions: route oral. The procedure, abridged: as §1

We go through 24 compounds from ChEMBL document CHEMBL1129963, “Sulfonimidamide analogs of oncolytic sulfonylureas” (J Med Chem, 1997).

Broadly, the IC50 is the concentration needed to halve the response being measured. Lower therefore signals greater potency in that assay. As usually defined, the inhibition in vivo is the change of the read-out against control, counted positive when it falls. Read a high inhibition in vivo as a response far below the control.

In brackets after ≈: the same amount, converted by molar mass.

As to `CCCCN(C(C)=O)[S+]([O-])(=NC(=O)Nc1ccc(Cl)cc1)c1ccc(C)cc1` (configuration not stated), the IC50 in series [1] was determined as 12.5 µg/mL (≈ 29.6 µM). In addition, the inhibition in vivo at 300 mg/kg in series [2] came to 53%.
Regarding `CCCCNC(=O)N=[S+](N)([O-])c1ccc(C)cc1` (configuration not stated), in series [1], the concentration for half-maximal inhibition (IC50) is greater than 20 µg/mL. This compound also gave an inhibition in vivo at 300 mg/kg in series [3] of 12%.
As for `N[S+]([O-])(=NC(=O)Nc1ccc(Cl)cc1)c1ccc(C=O)cc1` (configuration not stated), the IC50 in [1] is 5.6 µg/mL (≈ 16.6 µM). Testing at 150 mg/kg in [4] gave an inhibition in vivo of 80%.
Compound `CC(=O)N(C)[S+]([O-])(=NC(=O)Nc1ccc(Cl)cc1)c1ccc(C)cc1` (configuration not stated) displayed an IC50 in [1] of 9.6 µg/mL (≈ 25.3 µM). This compound gave an inhibition in vivo at 150 mg/kg in [5] of 98%.
As to `Cc1ccc([S+]([O-])(=NC(=O)Nc2ccc(Cl)cc2)Nc2ccccc2)cc1` (configuration not stated), the IC50 in [1] was determined as 7 µg/mL (≈ 17.5 µM). The inhibition in vivo at 300 mg/kg in [6] was found to be 5%.
Consider `CC(=O)N[S+]([O-])(=NC(=O)Nc1ccc(Cl)cc1)c1ccc(C)cc1` (configuration not stated), for which, in series [1], the IC50 is greater than 20 µg/mL. The compound further displayed an inhibition in vivo at 300 mg/kg in [2] of 84%.
For the compound `N[S+]([O-])(=NC(=O)Nc1ccc(Cl)cc1)c1ccc(CO)cc1` (configuration not stated), the half-maximal inhibitory concentration (IC50) in series [1] is greater than 20 µg/mL. Besides, in [7], the inhibition in vivo at 75 mg/kg is 99%.
Compound `COc1ccc(NC(=O)N=[S+](N)([O-])c2ccc(C)cc2)cc1` (configuration not stated) came in with a half-inhibitory concentration (IC50) in [1] greater than 20 µg/mL. Moreover, 300 mg/kg produced 0% inhibition in vivo in [2].
For `COC(=O)c1ccc([S+](N)([O-])=NC(=O)Nc2ccc(Cl)cc2)cc1` (configuration not stated) the same measures were greater than 20 µg/mL and 0%.
`Cc1ccc(S(=O)(=O)NC(=O)Nc2ccc(Cl)cc2)cc1` [LY-181984] came in with an inhibition in vivo at 150 mg/kg in series [5] of 93%. The compound further registered an Activity in [8] of 1.02 µM.
As for `N[S+]([O-])(=NC(=O)Nc1ccc(Cl)cc1)c1ccccc1` (configuration not stated), the IC50 in series [1] was greater than 20 µg/mL. 300 mg/kg produced 0% inhibition in vivo in series [2].
With `Cc1ccc([S+](N)([O-])=NC(=O)N(C)c2ccc(Cl)cc2)cc1` (configuration not stated), the half-maximal inhibitory concentration (IC50) in series [1] is greater than 20 µg/mL. Moreover, the inhibition in vivo at 150 mg/kg in series [5] turned out to be 83%.
Compound `CN[S+]([O-])(=NC(=O)N(C)c1ccc(Cl)cc1)c1ccc(C)cc1` (configuration not stated) returned an IC50 in series [1] greater than 20 µg/mL. Besides, the inhibition in vivo at 150 mg/kg in series [5] is 91%.
`Cc1ccc([S+]([O-])(=NC(=O)Nc2ccc(Cl)cc2)NCCO)cc1` (configuration not stated) registered an IC50 in [1] greater than 20 µg/mL. Moreover, in [6], 300 mg/kg produced 60% inhibition in vivo.
In series [1], `C=CCN[S+]([O-])(=NC(=O)Nc1ccc(Cl)cc1)c1ccc(C)cc1` (configuration not stated) came in with a 50% inhibitory concentration (IC50) of 10 µg/mL (≈ 27.5 µM). This compound returned an inhibition in vivo at 300 mg/kg in [2] of 45%.
For `CCCCN(C(C)=O)[S+]([O-])(=NC(=O)N(C(C)=O)c1ccc(Cl)cc1)c1ccc(C)cc1` (configuration not stated) the same measures were 2.9 µg/mL (≈ 6.25 µM) and 10%.
For `Cc1ccc([S+](N)([O-])=NC(=O)Nc2ccccc2)cc1` (configuration not stated), in series [1], the concentration for half-maximal inhibition (IC50) was greater than 20 µg/mL. Moreover, in [5], testing at 150 mg/kg gave an inhibition in vivo of 0%.
With `Cc1ccc([S+](N)([O-])=NC(=O)Nc2ccc(Cl)cc2)cc1` (stereo in doubt; 14), the IC50 in series [1] was greater than 20 µg/mL. The inhibition in vivo at 150 mg/kg in [4] was 92%. In series [9], the Activity is less than 0.2 µM. In addition, the results for the inhibition in vivo at 300 mg/kg in [3] and in [6] were 98% and 89%, respectively. In [10], the inhibition in vivo at 50 mg/kg came to 95%.
Turning to `CC(=O)OCc1ccc([S+](N)([O-])=NC(=O)Nc2ccc(Cl)cc2)cc1` (configuration not stated), in [1], the IC50 is greater than 20 µg/mL. At 50 mg/kg the inhibition in vivo in series [10] was 87%.
In the case of `CC(C)(C)c1ccc([S+](N)([O-])=NC(=O)Nc2ccc(Cl)cc2)cc1` (configuration not stated), in series [1], inhibition was half-maximal at 1.7 µg/mL (≈ 4.65 µM) (IC50). In [2], this compound registered an inhibition in vivo at 300 mg/kg of 11%.
On to `Cc1ccc([S+](N)([O-])=NC(=O)Nc2ccc(Br)cc2)cc1` (configuration not stated), for which the IC50 in series [1] is greater than 20 µg/mL. In [5], this compound came in with an inhibition in vivo at 150 mg/kg of 100%.
As to `Cc1ccc([S+]([O-])(=NC(=O)Nc2ccc(Cl)cc2)N(C)C)cc1` (configuration not stated), the IC50 in series [1] was greater than 20 µg/mL. This compound also showed an inhibition in vivo at 300 mg/kg in [2] of 63%.
For the compound `O=C(Nc1ccc(Cl)cc1)NS(=O)(=O)c1ccc2c(c1)CCC2` [SULOFENUR], in [5], the inhibition in vivo at 150 mg/kg was determined as 91%. Besides, in series [8], the Activity was found to be 0.37 µM.
Take `Cc1cc([S+](N)([O-])=NC(=O)Nc2ccc(Cl)cc2)cc(C)c1C` (configuration not stated): in series [1], the IC50 was 12.7 µg/mL (≈ 36.1 µM). This compound showed an inhibition in vivo at 19 mg/kg in [11] of 95%.
